Compound activity as filed in PubChem.
HIV Rev-RRE inh = disrupts HIV-1 Rev binding to RRE RNA. Rev peptide-RRE RNA binding, FRET. inhibition, % at 8 µM. AID 704. 0.79% of 97,000 active;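 active = inhibition above the screen-wide mean plus 3 SD, cut at about 35% in these data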;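 note: 0% = median DMSO wells and 100% = median Neomycin B control wells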
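Assay system: Labelled RRE RNA duplex and labelled Rev peptide | Times: 5 min preincubation and 15 min binding, 25 °C | Detection: FRET, ex 480 nm, em 540 and 671 nm | Evaluation: % inhibition of FRET ratio versus controls | Benchmarks: DMSO wells as 0% and neomycin B wells as 100% inhibition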
PostGolgi ctrl = inhibits growth of the yeast control strain; efflux-deficient yeast background strain, growth absorbance A615, 16 h; inhibition, % at 10 µM; 5% of 98,000 active
PLK1 kinase inh = blocks human PLK1 kinase activity. AID 619. 0.53% of 97,000 active. inhibition, % at 10 µM. recombinant PLK1 kinase, TR-FRET peptide phosphorylation. P53350;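 active = inhibition of 50% or more in the single-concentration screen; inactive = inhibition below 50%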;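 note: 0% = DMSO max control and 100% = H-89 dihydrochloride min control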
EphB4 ephrin blk = antagonists of human EphB4-ephrin-B2 interaction. P54760. EphB4 LBD / TNYL-RAW-Alexa532 peptide, fluorescence polarization. inhibition, % at 7 µM. 0.15% of 97,000 active. AID 720;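 active = inhibition above the screen-wide mean inhibition plus 3 SD, cut at about 15% in these data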;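 note: 0% = DMSO wells and 100% = excess unlabeled TNYL-RAW peptide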
Target sequence (P54760 whole entry, looked up, the tested form may be a part): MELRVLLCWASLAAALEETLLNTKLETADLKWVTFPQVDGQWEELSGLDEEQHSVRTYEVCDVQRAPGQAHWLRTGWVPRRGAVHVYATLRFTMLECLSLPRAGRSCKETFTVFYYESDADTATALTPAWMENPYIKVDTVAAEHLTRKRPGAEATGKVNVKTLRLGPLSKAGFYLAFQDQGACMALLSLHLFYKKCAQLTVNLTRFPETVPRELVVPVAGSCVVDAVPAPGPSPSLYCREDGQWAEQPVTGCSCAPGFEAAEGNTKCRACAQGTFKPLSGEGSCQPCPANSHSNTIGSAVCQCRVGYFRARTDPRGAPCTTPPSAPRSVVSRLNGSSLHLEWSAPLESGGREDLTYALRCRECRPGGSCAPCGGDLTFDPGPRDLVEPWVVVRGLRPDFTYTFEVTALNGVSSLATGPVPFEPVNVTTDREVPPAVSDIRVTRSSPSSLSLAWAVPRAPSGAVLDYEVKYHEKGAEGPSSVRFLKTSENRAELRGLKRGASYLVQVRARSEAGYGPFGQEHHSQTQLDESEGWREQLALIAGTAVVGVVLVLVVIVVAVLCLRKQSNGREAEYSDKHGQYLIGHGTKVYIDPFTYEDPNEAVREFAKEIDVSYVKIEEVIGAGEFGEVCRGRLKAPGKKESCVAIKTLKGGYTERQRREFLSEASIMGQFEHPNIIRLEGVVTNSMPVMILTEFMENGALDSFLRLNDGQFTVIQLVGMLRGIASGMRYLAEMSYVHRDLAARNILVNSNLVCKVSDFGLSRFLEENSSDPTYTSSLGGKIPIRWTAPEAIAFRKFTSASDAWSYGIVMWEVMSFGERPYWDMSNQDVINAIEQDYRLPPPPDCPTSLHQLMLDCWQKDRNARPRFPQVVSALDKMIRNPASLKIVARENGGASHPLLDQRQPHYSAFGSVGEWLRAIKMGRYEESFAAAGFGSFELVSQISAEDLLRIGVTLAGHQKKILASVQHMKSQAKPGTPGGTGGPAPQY
Plk1 PBD FP = Plk1 (human) PBD binding inhibition; P53350; Plk1 PBD phosphopeptide binding, fluorescence polarization; inhibition, %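 (tested at about 20 µM)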; 0.13% of 97,000 active; AID 693; in the data active = inhibition above about 34%, passing the limit was not always enough
PostGolgi yeast = growth inhibition of a yeast mutant, post-Golgi transport screen; post-Golgi transport phenotypic cell assay; inhibition, % at 10 µM; 0.9% of 98,000 active;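 note: yeast cells grown in 1536-well plates; yeast grown about 18 h at 30C before absorbance read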
* hit, by the source's call; x = no result given; [ ] = remark or other dose. Compounds with a hit are over-represented: about 6.4% of the library has one in this group of screens. Cut-off read from the data, not from the text of the source, unless noted: active = inhibition above about 30%; inactive = the rest.

SMILES	HIV Rev-RRE inh	PostGolgi ctrl	PLK1 kinase inh	EphB4 ephrin blk	Plk1 PBD FP	PostGolgi yeast
Cc1noc(C)c1CSc1nc2ccccc2c(=O)n1-c1ccc(Cl)cc1	10.3	37.8*	-3.4	-3.9	-15.1	-6.4
O=C(c1ccc(F)cc1)C(CN1CCOCC1)c1ccccc1 (centres undefined)	0.1	55.1*	0.6	1.0	-8.8	15.2
CCn1cc(C(=O)N2CCCc3ccccc32)c2cc(OC)c(OC)cc2c1=O	-0.5	19.9	10.8	-4.3	-7.6	-2.5
CC1=C(C#N)c2nc(N)c(C#N)c(C)c2/C1=C\c1ccc(C)cc1	12.4	100.0*	-7.3	3.5	-4.5	103.7*
CCCC(=O)Nc1ccc(Cl)c(NC(=O)c2cccnc2Cl)c1	3.5	3.2	-8.0	8.4	0.8	44.7*
Cc1cc(N2CCN(c3ccccn3)CC2)n2cc(-c3ccccc3)nc2n1	4.2	2.3	-3.0	15.8*	-11.7	-7.0
COCCNC(=O)CN1CCC(NC(=O)C(C)(C)C)CC1	2.8	13.3	0.8	-4.6	-19.1	37.0*
CC(=O)N(c1ccc(N(C(C)=O)S(=O)(=O)c2cccs2)cc1)S(=O)(=O)c1cccs1	3.7	65.6*	-15.2	1.7	9.6	0.0
COc1cc2c(cc1NC(=O)CSc1nnc(COc3ccc(Cl)cc3)n1C)oc1ccccc12	3.7	34.5*	-5.3	4.8	-6.8	2.0
Cc1nc(N2CCN(Cc3ccccc3)CC2)[nH]c(=O)c1C	2.3	x	12.9	-10.0	-3.4	x
O=C(Cn1c(=O)sc2ccccc21)NCCOc1ccccc1F	6.1	0.3	-9.0	-5.8	16.2	8.3
O=C(O)CCC(=O)NC1CCCCC1NC(=O)CCC(=O)O (centres undefined)	6.8	x	-3.0	-1.7	13.2	x
O=C(CCc1nc2cccnc2n1Cc1ccccc1)NCCc1ccc(Cl)cc1	8.2	7.1	-11.7	-5.6	5.7	6.8
CCOc1ccc(N(CC)S(=O)(=O)c2ccc3c(c2)n(C)c(=O)c(=O)n3C)cc1	4.5	-3.5	-6.6	5.4	-6.0	-1.7
Cc1ccc(C2NC(=O)c3c(sc4c3CCN(C)C4)N2)o1 (centres undefined)	28.6	-0.6	-6.7	1.3	0.4	32.5*
COC(=O)c1c(NS(C)(=O)=O)sc2c1CCCC2	6.9	16.2	-15.0	0.1	-16.1	-6.4
CCCOC(=O)CSc1nnc(-c2cc(OC)c(OC)c(OC)c2)o1	-0.2	9.1	-11.4	1.0	-0.6	9.0
Cc1cc(N2CCC(N(C)C3CCCC3)CC2)nc2cc(O)ccc12	x	0.7	x	x	x	-4.8
Cc1ccc(Nc2nc(CSc3nnnn3-c3ccccc3)cs2)cc1	9.0	34.4*	-9.9	-5.2	6.7	14.3
CN1CCCN(C(=O)Cc2c(Cl)cccc2Cl)c2nc3ccccc3nc21	19.7	43.5*	-0.5	-5.9	-48.8	0.8
CN(C)S(=O)(=O)N1CCN(C(=O)N(c2ccccc2)c2ccccc2)CC1	-0.4	-2.4	-8.2	-1.9	28.4	-9.3
Fc1ccc(-c2noc(C3CCN(Cc4cccnc4)CC3)n2)cc1	6.5	34.8*	-4.3	5.8	11.3	84.0*
CCCCCCn1c(N2CCC(C)CC2)nc2c1c(=O)[nH]c(=O)n2C	-2.6	34.3*	2.3	3.4	-4.6	16.5
O=C(COC(=O)CC12CC3CC(CC(Br)(C3)C1)C2)NC(=O)NCc1ccco1	6.5	16.6	-10.7	-4.6	-5.0	0.3
COc1ccccc1N1CCN(C(=O)c2cc(-c3ccc(C)cc3)on2)CC1	5.8	24.7	-3.1	9.0	14.1	-2.1
SMILES	HIV Rev-RRE inh	PostGolgi ctrl	PLK1 kinase inh	EphB4 ephrin blk	Plk1 PBD FP	PostGolgi yeast
O=C1CCCN1CCCNc1ncnc2c1cnn2-c1ccc(Cl)cc1	x	37.7*	x	x	x	-3.2
CC(C)N1CCC2(CC1)N=C(c1ccc3c(c1)OCO3)CC(c1cc(Cl)ccc1O)N2 (centres undefined)	2.8	50.1*	1.5	-4.8	-1.9	15.0
O=C(O)C1C2C=CC(O2)C1C(=O)NCc1ccccc1Br (centres undefined)	1.9	2.0	-3.8	0.1	-11.0	7.7
On1c2c(c3c4nonc4ccc31)CCCC2	15.1	x	50.9*	-1.6	5.8	x
Cc1ccccc1Nc1cc2ccccc2c(=O)[nH]1	x	15.2	x	x	x	4.7
COc1ccc(NC(C)=O)cc1NC(=O)CSc1nnc(-c2cccnc2)n1C	13.6	7.2	-6.9	-0.8	18.5	14.5
COc1ccc(NS(=O)(=O)c2cccc(-c3nnc(-c4ccccc4)o3)c2)cc1	11.5	x	-4.9	-6.9	-8.8	x
O=C1NC(c2ccccn2)Nc2sc3c(c21)CCC3 (centres undefined)	3.7	0.8	13.9	-4.3	2.9	5.9
Cc1cc(C)nc(N2CCC(C(=O)N3CCN(c4cc(Cl)ccc4C)CC3)CC2)n1	-0.2	42.7*	-13.1	1.7	8.7	-2.9
Cc1ccc(-c2csc3nnc(SCC(=O)Nc4cccc(C)n4)n23)cc1	2.0	-5.8	-7.7	-7.9	-16.2	34.7*
CC(=O)N(C)c1ccc(NC(=O)c2cnn(C)c2)cc1	4.7	-0.6	-5.5	0.7	0.6	-1.9
Clc1ccccc1-c1nnc2sc(-c3ccc4c(c3)OCO4)nn12	8.8	11.5	17.1	3.5	9.8	4.1
COc1cc2c(cc1OC)C(C(=O)N1CCN(c3ccccc3)CC1)C(c1cccs1)N(C)C2=O (centres undefined)	-5.4	2.3	0.5	3.8	2.2	-0.5
C(=N\c1nc2ccccc2n1Cc1ccccc1)/c1cccs1	x	2.3	x	x	x	5.2
Cc1cc(=O)n2c(C)n[nH]c2n1	5.0	10.0	-1.4	-1.0	-3.0	3.5
Cc1noc(/C=C/N(C)C)c1S(=O)(=O)N1CCN(c2ccccc2)CC1	-4.7	3.0	68.6*	-5.0	9.8	0.0
O=C1NC(=S)N/C1=C/c1ccc(-c2c(Br)cc([N+](=O)[O-])cc2Br)o1	38.0*	14.5	-18.5	0.5	-3.1	-4.2
COCCN(CCOC)Cc1c(C)[nH]c2c(C)c(C)ccc2c1=O	3.0	9.2	-6.1	-0.7	17.0	0.9
CCCCN(CC)CCCNC(=O)c1cc2c(=O)n(C)c3ccccc3c2n1C	9.5	3.5	-7.1	-0.6	3.3	4.8
Cc1cccc(NC(=S)NCc2cccs2)c1C	6.2	-2.8	-7.8	2.4	1.2	-7.6
O=C(C1=C(O)C(=O)N(c2ncccn2)C1c1ccc(Cl)cc1)c1ccco1 (centres undefined)	32.1	12.6	-6.9	4.2	-13.2	-5.8
COc1cc(OC)cc(-c2nnc(SCc3c(F)cccc3Cl)o2)c1	11.0	9.6	0.2	3.1	-32.2	1.4
CCCCCCOC(=O)Cc1c(C)nc(-c2ccccc2)[nH]c1=O	6.0	34.1*	-2.0	4.8	10.2	-7.9
COc1ccc(-c2nc(NC(=O)CSc3nnc(C)s3)ns2)cc1	10.9	10.6	-4.1	7.6	-1.1	-7.6
